{"source": "ChEMBL document CHEMBL4689842", "about": "“EUbOPEN Chemogenomics Library wave 1” (2021)", "test_system": "HEK-293T", "assay": "Multiplex assay against HEK293T;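 on Population Tubulin-Different-Phenotype (%): share of the cells with healthy nuclei that show this phenotype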", "format": "toxicity, cell-based", "conditions": "human", "in_short": "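Phenotypes for tubulin, mitochondrial mass and membrane permeability are expressed as per cents of healthy-nucleus cells. Cells were stained live at seeding with Hoechst33342, BioTracker Green Microtubule Cytoskeleton Dye, MitoTracker Red and Annexin V Alexa Fluor 680, then imaged after compound addition on a CQ1 microscope at 37°C and 5% CO2. Machine-learning gating in CellPathfinder separated Hoechst high-intensity objects from normal cells, divided normal cells by nuclear state (healthy, pyknosed, fragmented) and divided pyknosed cells into mitotic or apoptotic.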", "key": {"[1]": {"conditions": "12 h, 1 µM, compound concentration 1 uM, replicate 1"}, "[2]": {"conditions": "12 h, 1 µM, compound concentration 1 uM, replicate 2"}, "[3]": {"conditions": "12 h, 10 µM, compound concentration 10 uM, replicate 1"}, "[4]": {"conditions": "12 h, 10 µM, compound concentration 10 uM, replicate 2"}, "[5]": {"conditions": "24 h, 1 µM, compound concentration 1 uM, replicate 1"}, "[6]": {"conditions": "24 h, 1 µM, compound concentration 1 uM, replicate 2"}, "[7]": {"conditions": "24 h, 10 µM, compound concentration 10 uM, replicate 1"}, "[8]": {"conditions": "24 h, 10 µM, compound concentration 10 uM, replicate 2"}, "[9]": {"conditions": "48 h, 1 µM, compound concentration 1 uM, replicate 1"}, "[10]": {"conditions": "48 h, 1 µM, compound concentration 1 uM, replicate 2"}, "[11]": {"conditions": "48 h, 10 µM, compound concentration 10 uM, replicate 1"}, "[12]": {"conditions": "48 h, 10 µM, compound concentration 10 uM, replicate 2"}}, "note": "Where “and” joins values, the source holds several entries; their conditions need not be identical. Identical values can stand only once.", "data": [{"molecule": "O=C(NCCCC1CCCCC1)c1ccc(CNC(=O)c2cnn(-c3ccccc3)c2C(F)(F)F)cc1", "note": "[SR-321]", "values": [{"measurement": "Population Apoptotic (%)", "setting": "[1]", "value": "40% and 29% and 42%"}, {"measurement": "Population Fragmented Nuclei (%)", "setting": "[1]", "value": "15% [middle of 4 runs]"}, {"measurement": "Population Healthy Nuclei (%)", "setting": "[1]", "value": "31% and 37% and 67%"}, {"measurement": "Population Hoechst High Intensity Objects (%)", "setting": "[1]", "value": "14% [middle of 4 runs]"}, {"measurement": "Population Membrane Permeable-Phenotype (%)", "setting": "[1]", "value": "2% and 0% and 3%"}, {"measurement": "Population Mitotic Cells (%)", "setting": "[1]", "value": "59% and 70% and 57%"}, {"measurement": "Population Normal (%)", "setting": "[1]", "value": "85% and 83% and 90% and 88%"}, {"measurement": "Total Cell Count", "setting": "[1]", "value": "312 [middle of 4 runs]"}, {"measurement": "Population Apoptotic (%)", "setting": "[2]", "value": "10% [middle of 4 runs]"}, {"measurement": "Population Fragmented Nuclei (%)", "setting": "[2]", "value": "6% [middle of 4 runs]"}, {"measurement": "Population Healthy Nuclei (%)", "setting": "[2]", "value": "42% [middle of 4 runs]"}, {"measurement": "Population Hoechst High Intensity Objects (%)", "setting": "[2]", "value": "3% and 2% and 5%"}, {"measurement": "Population Membrane Permeable-Phenotype (%)", "setting": "[2]", "value": "10% and 8% and 1%"}, {"measurement": "Population Mitochondria Different-Phenotype (%)", "setting": "[2]", "value": "10% and 19% and 7%"}, {"measurement": "Population Mitotic Cells (%)", "setting": "[2]", "value": "85% and 90% and 89% and 92%"}, {"measurement": "Population Normal (%)", "setting": "[2]", "value": "96% and 97% and 94%"}, {"measurement": "Population Apoptotic (%)", "setting": "[3]", "value": "50% [middle of 4 runs]"}, {"measurement": "Population Fragmented Nuclei (%)", "setting": "[3]", "value": "16% [middle of 4 runs]"}, {"measurement": "Population Hoechst High Intensity Objects (%)", "setting": "[3]", "value": "17% [middle of 4 runs]"}, {"measurement": "Population Membrane Permeable-Phenotype (%)", "setting": "[3]", "value": "6% and 2% and 4%"}, {"measurement": "Population Mitotic Cells (%)", "setting": "[3]", "value": "60% [middle of 4 runs]"}, {"measurement": "Population Normal (%)", "setting": "[3]", "value": "86% and 81% and 82% and 89%"}, {"measurement": "Total Cell Count", "setting": "[3]", "value": "302 [middle of 4 runs]"}, {"measurement": "Population Healthy Nuclei (%)", "setting": "[4]", "value": "38% [middle of 4 runs]"}, {"measurement": "Population Hoechst High Intensity Objects (%)", "setting": "[4]", "value": "4% and 2% and 3%"}, {"measurement": "Population Membrane Permeable-Phenotype (%)", "setting": "[4]", "value": "5% and 3% and 0%"}, {"measurement": "Population Mitotic Cells (%)", "setting": "[4]", "value": "86% [middle of 4 runs]"}, {"measurement": "Population Normal (%)", "setting": "[4]", "value": "95% and 97% and 96%"}, {"measurement": "Population Tubulin-Different-Phenotype (%)", "setting": "[4]", "value": "32% [middle of 4 runs]"}, {"measurement": "Population Fragmented Nuclei (%)", "setting": "[5]", "value": "13% [middle of 4 runs]"}, {"measurement": "Population Healthy Nuclei (%)", "setting": "[5]", "value": "42% and 36% and 81%"}, {"measurement": "Population Hoechst High Intensity Objects (%)", "setting": "[5]", "value": "15% [middle of 4 runs]"}, {"measurement": "Population Membrane Permeable-Phenotype (%)", "setting": "[5]", "value": "2% [middle of 4 runs]"}, {"measurement": "Population Mitotic Cells (%)", "setting": "[5]", "value": "59% and 54% and 58% and 86%"}, {"measurement": "Population Normal (%)", "setting": "[5]", "value": "87% and 83% and 84% and 93%"}, {"measurement": "Total Cell Count", "setting": "[5]", "value": "361 [middle of 4 runs]"}, {"measurement": "Population Healthy Nuclei (%)", "setting": "[6]", "value": "65% [middle of 4 runs]"}, {"measurement": "Population Hoechst High Intensity Objects (%)", "setting": "[6]", "value": "2% and 3%"}, {"measurement": "Population Membrane Permeable-Phenotype (%)", "setting": "[6]", "value": "11% [middle of 4 runs]"}, {"measurement": "Population Mitotic Cells (%)", "setting": "[6]", "value": "82% and 89% and 94%"}, {"measurement": "Population Normal (%)", "setting": "[6]", "value": "97% and 96%"}, {"measurement": "Population Tubulin-Different-Phenotype (%)", "setting": "[6]", "value": "20% [middle of 4 runs]"}, {"measurement": "Population Apoptotic (%)", "setting": "[7]", "value": "57% [middle of 4 runs]"}, {"measurement": "Population Fragmented Nuclei (%)", "setting": "[7]", "value": "16% and 19% and 18%"}, {"measurement": "Population Membrane Permeable-Phenotype (%)", "setting": "[7]", "value": "0% and 4% and 6%"}, {"measurement": "Population Mitotic Cells (%)", "setting": "[7]", "value": "53% [middle of 4 runs]"}, {"measurement": "Population Normal (%)", "setting": "[7]", "value": "81% and 80% and 85% and 93%"}, {"measurement": "Population Tubulin-Different-Phenotype (%)", "setting": "[7]", "value": "59% and 53% and 26%"}, {"measurement": "Population Healthy Nuclei (%)", "setting": "[8]", "value": "55% [middle of 4 runs]"}, {"measurement": "Population Hoechst High Intensity Objects (%)", "setting": "[8]", "value": "3% and 4%"}, {"measurement": "Population Mitotic Cells (%)", "setting": "[8]", "value": "73% and 81% and 95%"}, {"measurement": "Population Normal (%)", "setting": "[8]", "value": "96% and 95%"}, {"measurement": "Population Tubulin-Different-Phenotype (%)", "setting": "[8]", "value": "44% [middle of 4 runs]"}, {"measurement": "Population Apoptotic (%)", "setting": "[9]", "value": "41% and 50% and 34%"}, {"measurement": "Population Fragmented Nuclei (%)", "setting": "[9]", "value": "14% and 21% and 17%"}, {"measurement": "Population Healthy Nuclei (%)", "setting": "[9]", "value": "34% and 40%"}, {"measurement": "Population Hoechst High Intensity Objects (%)", "setting": "[9]", "value": "14% and 20%"}, {"measurement": "Population Membrane Permeable-Phenotype (%)", "setting": "[9]", "value": "4% and 2%"}, {"measurement": "Population Mitochondria Different-Phenotype (%)", "setting": "[9]", "value": "31% and 29%"}, {"measurement": "Population Mitotic Cells (%)", "setting": "[9]", "value": "58% and 49% and 65%"}, {"measurement": "Population Normal (%)", "setting": "[9]", "value": "85% and 79%"}, {"measurement": "Population Pyknosed Nuclei (%)", "setting": "[9]", "value": "50% and 38% and 42%"}, {"measurement": "Population Tubulin-Different-Phenotype (%)", "setting": "[9]", "value": "27% and 29%"}, {"measurement": "Total Cell Count", "setting": "[9]", "value": "401 and 332 and 411"}, {"measurement": "Population Apoptotic (%)", "setting": "[10]", "value": "9% and 8% and 13%"}, {"measurement": "Population Fragmented Nuclei (%)", "setting": "[10]", "value": "6% and 5%"}, {"measurement": "Population Healthy Nuclei (%)", "setting": "[10]", "value": "79% and 76% and 82%"}, {"measurement": "Population Hoechst High Intensity Objects (%)", "setting": "[10]", "value": "3% and 5%"}, {"measurement": "Population Membrane Permeable-Phenotype (%)", "setting": "[10]", "value": "8% and 6%"}, {"measurement": "Population Mitochondria Different-Phenotype (%)", "setting": "[10]", "value": "3% and 7% and 6%"}, {"measurement": "Population Mitotic Cells (%)", "setting": "[10]", "value": "90% and 91% and 86%"}, {"measurement": "Population Normal (%)", "setting": "[10]", "value": "96% and 94%"}, {"measurement": "Population Pyknosed Nuclei (%)", "setting": "[10]", "value": "13% and 17% and 11%"}, {"measurement": "Population Tubulin-Different-Phenotype (%)", "setting": "[10]", "value": "18% and 22% and 15%"}, {"measurement": "Total Cell Count", "setting": "[10]", "value": "377 and 459 and 394"}, {"measurement": "Population Apoptotic (%)", "setting": "[11]", "value": "48% and 63% and 54%"}, {"measurement": "Population Fragmented Nuclei (%)", "setting": "[11]", "value": "23% and 25%"}, {"measurement": "Population Healthy Nuclei (%)", "setting": "[11]", "value": "28% and 27% and 18%"}, {"measurement": "Population Hoechst High Intensity Objects (%)", "setting": "[11]", "value": "19% and 20% and 16%"}, {"measurement": "Population Membrane Permeable-Phenotype (%)", "setting": "[11]", "value": "0% and 1%"}, {"measurement": "Population Mitochondria Different-Phenotype (%)", "setting": "[11]", "value": "73% and 83%"}, {"measurement": "Population Mitotic Cells (%)", "setting": "[11]", "value": "51% and 36% and 45%"}, {"measurement": "Population Normal (%)", "setting": "[11]", "value": "80% and 79% and 83%"}, {"measurement": "Population Pyknosed Nuclei (%)", "setting": "[11]", "value": "47% and 48% and 56%"}, {"measurement": "Population Tubulin-Different-Phenotype (%)", "setting": "[11]", "value": "32% and 59%"}, {"measurement": "Total Cell Count", "setting": "[11]", "value": "274 and 281 and 324"}, {"measurement": "Population Apoptotic (%)", "setting": "[12]", "value": "30% and 26% and 20%"}, {"measurement": "Population Fragmented Nuclei (%)", "setting": "[12]", "value": "6% and 5% and 8%"}, {"measurement": "Population Healthy Nuclei (%)", "setting": "[12]", "value": "78% and 75% and 74%"}, {"measurement": "Population Hoechst High Intensity Objects (%)", "setting": "[12]", "value": "3% and 2%"}, {"measurement": "Population Membrane Permeable-Phenotype (%)", "setting": "[12]", "value": "5% and 2%"}, {"measurement": "Population Mitochondria Different-Phenotype (%)", "setting": "[12]", "value": "27% and 41% and 31%"}, {"measurement": "Population Mitotic Cells (%)", "setting": "[12]", "value": "69% and 73% and 79%"}, {"measurement": "Population Normal (%)", "setting": "[12]", "value": "96% and 97%"}, {"measurement": "Population Pyknosed Nuclei (%)", "setting": "[12]", "value": "15% and 19% and 17%"}, {"measurement": "Population Tubulin-Different-Phenotype (%)", "setting": "[12]", "value": "50% and 52% and 49%"}, {"measurement": "Total Cell Count", "setting": "[12]", "value": "396 and 327 and 349"}]}]}
